According to ChEMBL document CHEMBL2384967, “Benzimidazole-based antibacterial agents against Francisella tularensis” (Bioorg Med Chem, 2013):
In brackets after ≈: the same amount, converted by molar mass.

Tests used:
Francisella tularensis [1] = test: Antibacterial activity against Francisella tularensis LVS at 0.2 ug/ml by Microplate Alamar Blue assay; assay type: functional; conditions: read-out: GI
Vero = test: Cytotoxicity against african green monkey vero cells after 3 days; assay type: cell-based; conditions: Chlorocebus sabaeus, 72 h
Outline: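 Vero cells grown in L15 medium without CO2, 1.25×10^5 per well. Triplicate 2-fold drug dilutions from 200 µg/mL, with resazurin at a final 25 µg/mL, for 3 days at 37 °C. LD is the lowest concentration that inhibits growth, with no resazurin reduction.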

Francisella tularensis [2] = test: Antibacterial activity against Francisella tularensis LVS after 18 hrs by Microplate Alamar Blue assay; assay type: functional
Francisella tularensis [3] = test: Antibacterial activity against Francisella tularensis LVS at 1 ug/ml by Microplate Alamar Blue assay; assay type: functional; conditions: read-out: GI
Francisella tularensis [4] = test: Antibacterial activity against Francisella tularensis LVS infected in mouse RAW 264.7 macrophages after 18 hrs; assay type: functional
Francisella tularensis [5] = test: Antibacterial activity against Francisella tularensis LVS infected in mouse RAW 264.7 macrophages assessed as log reduction in CFU at 2 to 50 ug/ml after 18 hrs relative to control; assay type: functional

## CCOC(=O)Nc1cc(NC(=O)c2ccccc2)c2[nH]c(-c3ccco3)nc2c1
Francisella tularensis [1]
  inhibition of growth at 0.2 µg/mL: 40%
Vero
  IC50: > 200 µg/mL
Francisella tularensis [2]
  MIC90: 3.8 µg/mL (≈ 9.73 µM)
Francisella tularensis [3]
  inhibition of growth at 1 µg/mL: > 90%

## O=C(Nc1cc2nc(-c3ccco3)[nH]c2cc1N1CCCCC1)c1cccc2ccccc12
Francisella tularensis [4]
  Activity: Dose-dependent effect
Vero
  IC50: > 200 µg/mL
Francisella tularensis [2]
  MIC90: 2.4 µg/mL (≈ 5.5 µM)
Francisella tularensis [3]
  inhibition of growth at 1 µg/mL: > 90%
Francisella tularensis [5]
  FC: 2

## COc1ccccc1C(=O)Nc1cc2nc(-c3ccco3)[nH]c2cc1N1CCCCC1
Francisella tularensis [4]
  Activity: Dose-dependent effect
Vero
  IC50: > 200 µg/mL
Francisella tularensis [2]
  MIC90: 2.1 µg/mL (≈ 5.04 µM)
Francisella tularensis [3]
  inhibition of growth at 1 µg/mL: > 90%
Francisella tularensis [5]
  FC: 2

## CCOC(=O)Nc1cc(N)c2[nH]c(-c3cc(C)cc(C)c3)nc2c1
Vero
  IC50: > 200 µg/mL
Francisella tularensis [2]
  MIC90: 4.33 µg/mL (≈ 13.3 µM)
Francisella tularensis [3]
  inhibition of growth at 1 µg/mL: > 90%

## CN(C)CCN(C)c1cc2[nH]c(C3CCCCC3)nc2cc1NS(=O)(=O)c1ccccc1
Vero
  IC50: > 200 µg/mL
Francisella tularensis [2]
  MIC90: 48.6 µg/mL (≈ 107 µM)
Francisella tularensis [3]
  inhibition of growth at 1 µg/mL: > 90%

## CCOC(=O)Nc1cc(NC(=O)c2ccc(OC)cc2)c2[nH]c(-c3ccc(C(=O)OC)cc3)nc2c1
Francisella tularensis [1]
  inhibition of growth at 0.2 µg/mL: 40%
Vero
  IC50: > 200 µg/mL
Francisella tularensis [3]
  inhibition of growth at 1 µg/mL: > 90%

## CCN(CC)c1cc2[nH]c(-c3ccc(C)cc3)nc2cc1NC(=O)C1CCC1
Francisella tularensis [1]
  inhibition of growth at 0.2 µg/mL: 40%
Vero
  IC50: > 200 µg/mL
Francisella tularensis [2]
  MIC90: 1.16 µg/mL (≈ 3.08 µM)
Francisella tularensis [3]
  inhibition of growth at 1 µg/mL: > 90%

## CCOC(=O)Nc1cc(NC(=O)c2ccc(F)cc2)c2[nH]c(-c3ccco3)nc2c1
Francisella tularensis [1]
  inhibition of growth at 0.2 µg/mL: 40%
Vero
  IC50: > 200 µg/mL
Francisella tularensis [2]
  MIC90: 2.8 µg/mL (≈ 6.86 µM)
Francisella tularensis [3]
  inhibition of growth at 1 µg/mL: > 90%

## CCOC(=O)Nc1cc(NC(=O)c2ccccc2OC)c2[nH]c(-c3ccc(Br)cc3)nc2c1
Vero
  IC50: > 200 µg/mL
Francisella tularensis [2]
  MIC90: 1.4 µg/mL (≈ 2.75 µM)
Francisella tularensis [3]
  inhibition of growth at 1 µg/mL: > 90%

## CC(C)(C)OC(=O)Nc1cc(NC(=O)OCc2ccccc2)c2[nH]c(-c3ccccc3)nc2c1
Vero
  IC50: > 200 µg/mL
Francisella tularensis [2]
  MIC90: 0.35 µg/mL (≈ 0.763 µM)
Francisella tularensis [3]
  inhibition of growth at 1 µg/mL: > 90%

## CCOC(=O)Nc1cc(NC(=O)C2CCCCC2)c2[nH]c(-c3ccc(C(=O)OC)cc3)nc2c1
Francisella tularensis [1]
  inhibition of growth at 0.2 µg/mL: 40%
Vero
  IC50: > 200 µg/mL
Francisella tularensis [2]
  MIC90: 1.5 µg/mL (≈ 3.23 µM)
Francisella tularensis [3]
  inhibition of growth at 1 µg/mL: > 90%

## CCN(CC)c1cc2[nH]c(-c3ccccc3OC)nc2cc1NC(=O)c1ccccc1OC
Vero
  IC50: > 200 µg/mL
Francisella tularensis [2]
  MIC90: 4.85 µg/mL (≈ 10.9 µM)
Francisella tularensis [3]
  inhibition of growth at 1 µg/mL: > 90%

## CCN(CC)c1cc2[nH]c(-c3ccccc3OC)nc2cc1NC(=O)C1CCC1
Vero
  IC50: > 200 µg/mL
Francisella tularensis [2]
  MIC90: 7.59 µg/mL (≈ 19.3 µM)
Francisella tularensis [3]
  inhibition of growth at 1 µg/mL: > 90%

## O=C(Nc1cc2nc(C3CCCCC3)[nH]c2cc1N1CCCC1)C1CC1
Vero
  IC50: > 200 µg/mL
Francisella tularensis [2]
  MIC90: 2.1 µg/mL (≈ 5.96 µM)
Francisella tularensis [3]
  inhibition of growth at 1 µg/mL: > 90%

## CCOC(=O)Nc1cc(NC(=O)C2CCCC2)c2[nH]c(-c3ccc(Br)cc3)nc2c1
Vero
  IC50: > 200 µg/mL
Francisella tularensis [2]
  MIC90: 0.75 µg/mL (≈ 1.59 µM)
Francisella tularensis [3]
  inhibition of growth at 1 µg/mL: > 90%

## CCN(CC)c1cc2[nH]c(-c3ccccc3)nc2cc1NC(=O)c1ccc(C)cc1
Francisella tularensis [1]
  inhibition of growth at 0.2 µg/mL: 40%
Vero
  IC50: > 200 µg/mL
Francisella tularensis [2]
  MIC90: 12.9 µg/mL (≈ 32.4 µM)
Francisella tularensis [3]
  inhibition of growth at 1 µg/mL: > 90%

## CCOC(=O)Nc1cc(NC(=O)c2ccccc2)c2[nH]c(-c3ccc(C(=O)OC)cc3)nc2c1
Francisella tularensis [1]
  inhibition of growth at 0.2 µg/mL: 40%
Vero
  IC50: 650 µg/mL (≈ 1420 µM)
Francisella tularensis [3]
  inhibition of growth at 1 µg/mL: > 90%

## CCOC(=O)Nc1cc(NC(=O)c2ccccc2)c2[nH]c(-c3ccc(Br)cc3)nc2c1
Vero
  IC50: > 200 µg/mL
Francisella tularensis [2]
  MIC90: 0.48 µg/mL (≈ 1 µM)
Francisella tularensis [3]
  inhibition of growth at 1 µg/mL: > 90%

## CCN(CC)c1cc2[nH]c(-c3ccc(F)cc3)nc2cc1NC(=O)C1CCC1
Vero
  IC50: > 200 µg/mL
Francisella tularensis [2]
  MIC90: 4.84 µg/mL (≈ 12.7 µM)
Francisella tularensis [3]
  inhibition of growth at 1 µg/mL: > 90%

## CCN(CCN(C)C)c1cc2[nH]c(C3CCCCC3)nc2cc1NS(=O)(=O)c1ccccc1
Vero
  IC50: > 200 µg/mL
Francisella tularensis [2]
  MIC90: 35.8 µg/mL (≈ 76.2 µM)
Francisella tularensis [3]
  inhibition of growth at 1 µg/mL: > 90%

## CCOC(=O)Nc1cc(N)c2[nH]c(-c3ccc(Br)cc3)nc2c1
Vero
  IC50: > 200 µg/mL
Francisella tularensis [2]
  MIC90: 2.99 µg/mL (≈ 7.97 µM)
Francisella tularensis [3]
  inhibition of growth at 1 µg/mL: > 90%

## O=C(Nc1cc2nc(-c3cccs3)[nH]c2cc1N1CCCCC1)OCc1ccccc1
Francisella tularensis [4]
  Activity: Dose-dependent effect
Vero
  IC50: > 200 µg/mL
Francisella tularensis [2]
  MIC90: 0.98 µg/mL (≈ 2.27 µM)
Francisella tularensis [3]
  inhibition of growth at 1 µg/mL: > 90%
Francisella tularensis [5]
  FC: 2

## COc1ccccc1C(=O)Nc1cc2nc(-c3cccs3)[nH]c2cc1N1CCCCC1
Vero
  IC50: > 200 µg/mL
Francisella tularensis [2]
  MIC90: 1.6 µg/mL (≈ 3.7 µM)
Francisella tularensis [3]
  inhibition of growth at 1 µg/mL: > 90%
